High-throughput results: PubChem BioAssay, several laboratories
This excerpt belongs to a sample that is enriched for hits.
NALP3 yeast inh – inhibitors of NALP3 inflammasome in yeast | Yeast reconstituted NLRP3/ASC/caspase-1, beta-gal luminescence, 24 h | AID 2825 | actives 0.39% (n = 330,000) | inhibition, % at 10 µM;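 active = inhibition of 50% or more; inactive = inhibition below 50%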;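 note: plate controls were induced DMSO wells for no effect and uninduced yeast grown without galactose for full effect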
T cruzi inh – T. cruzi replication inhibition. T. cruzi beta-gal in NIH3T3, luminescence, 90 h. inhibition, % (no concentration beside the values). actives 1.4% (n = 300,000);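 active = mean inhibition across valid replicates above about 55%, limit read from the data; inconclusive = mean below that limit but half or more replicates reach it; inactive = mean below it, under half of replicates reach it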;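 note: signal also drops with host cell toxicity which is not excluded here; 0% = plate median of DMSO wells and 100% = zero luminescence signal; higher percent means less beta-gal luminescence so fewer parasites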
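Read-out: Parasite load inhibition, % | Test system: Mouse NIH/3T3 fibroblasts infected with β-gal-expressing T. cruzi Tulahuen C4 | Amount: 5,000 cells/well | Medium: DMEM, 2% fetal bovine serum | Signal: GalScreen β-gal luminescence, detergent lysis, 60 min | Timing: 3 h attach, ≥90 h co-culture | Also added: Tulahuen C4 trypomastigotes, 5000/well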
Calb FLC – C. albicans growth modulation with fluconazole; actives 0.57% (n = 300,000); AID 1979; growth inhibition, % (no concentration beside the values); C. albicans CaCi-2 + fluconazole, Alamar Blue growth, 48 h;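 active = growth inhibition above about 58% in most replicates, limit read from the data, passing the limit was not always enough; inconclusive = exactly half the replicates above a set limit; inactive = most replicates below a set limit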;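 note: all wells also contain fluconazole at 8 µg/ml as a sub-toxic cotreatment; 0% = median of DMSO wells and 100% = median of geldanamycin control wells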
NALP1 yeast inh – NALP1 inhibition | AID 2071 | S. cerevisiae NALP1/ASC/caspase-1 growth, X-gal OD620, 72 h | actives 0.61% (n = 280,000) | inhibition, % at 10 µM; in the data active = inhibition mostly above about 24%, no sharp cut-off; inactive = mostly below about 32%
PolyA inh – inhibitors of polyadenylation in S. cerevisiae. actives 0.02% (n = 300,000). S. cerevisiae SKY197-pL101 polyadenylation reporter, beta-gal luminescence; efflux-impaired pdr1/pdr3 knockout yeast; score 100 = 6 SD above DMSO. activity score, % at 12 µM;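 active = lowest replicate activity score at least 50, where 100 means six control SD above control mean; inconclusive = lowest score under 50 but half or more replicates reach 50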;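 note: yeast exposed to compound for 9 h at 30 °C; higher score means more reporter readthrough which indicates perturbed polyadenylation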
Lmaj promast – inhibitors of Leishmania major promastigote growth | Leishmania major promastigotes, resazurin fluorescence viability | inhibition, % at 10 µM | actives 9% (n = 200,000) | AID 1063; in the data active = inhibition above about 50%;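 note: promastigotes grown with compound for 44 hours at 28 °C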
Active calls of the source: *; ? = inconclusive; . = no result given.

SMILES	NALP3 yeast inh	T cruzi inh	Calb FLC	NALP1 yeast inh	PolyA inh	Lmaj promast
COc1cc2cc(C(c3nnnn3C3CCCC3)N3CCc4ccccc43)c(=O)[nH]c2cc1OC (configuration not stated)	-8	12	40	13	20	-4
CCOC(=O)c1c(C)[nH]c(C)c1C(=O)COC(=O)c1cccc(S(=O)(=O)NC)c1	4	12	-1	-9	-2	80*
Cc1onc(-c2c(F)cccc2Cl)c1C(=O)NNC(=O)C1CCN(Cc2ccccc2)CC1	-5	0	92*	13	4	0
COc1cnc(-c2ccccn2)nc1Oc1ccccc1Cl	-14	-7	-15	26	-31	44
COc1ccc2c(CC(=O)Nc3ccc(OC)c(NS(=O)(=O)c4ccc(F)cc4)c3)coc2c1	10	-30	40	19	2	57*
COc1ccc(Nc2nc(N)c([N+](=O)[O-])c(N3CCCC3)n2)cc1	26	-13	11	10	-13	.
Cc1ccc(-c2nc3ccccc3c(C(=O)NCc3cccs3)c2C)cc1	30	34	2	-4	-2	31
COCCNCCCCOc1ccccc1-c1ccccc1	5	-10	-3	32	7	52*
COc1ccc(NC(=O)CSc2nc(N)c(NC(=O)c3cccs3)c(=O)[nH]2)cc1	2	-24	0	.	22	.
CCC(=O)Nc1ccc(Cl)c(NC(=S)NC(C)=O)c1	-4	-7	-13	-5	14	2
Cc1csc(SCC(=O)Nc2sc3c(c2C#N)CCC3)n1	38	17	14	8	-7	99*
Cc1ccc(-c2noc(Cn3cc(S(=O)(=O)N4CCCC4)ccc3=O)n2)cc1	8	.	.	.	.	.
CC(=O)c1cccc(NC(=O)C(OC(=O)/C=C/c2ccc3c(c2)OCO3)c2ccccc2)c1 (configuration not stated)	21	9	-13	8	13	1
Cc1ccc(-c2cc(-c3ccc(C)o3)nc(N)c2C#N)cc1	10	17	5	10	3	28
Cc1ccc(SCc2nc(N)nc(Nc3ccccc3C)n2)c(C)c1	9	23	-3	27	-15	60*
COC(=O)c1sc2ccccc2c1-n1cccc1C(=O)C(=O)Nc1ccccc1	-5	0	-10	-7	-1	-2
O=C(C1CC=CCC1)N1CCN(S(=O)(=O)c2ccc(F)cc2)CC1 (configuration not stated)	0	.	.	.	.	.
N/C(=N\OC(=O)COc1ccc2ccccc2c1Br)c1ccncc1	10	56*	-4	6	-20	4
CCN(Cc1cc2cccc(C)c2[nH]c1=O)C(=O)c1ccccc1OC	-4	14	-1	15	?	.
CCNc1nc(NCC)nc(N(CC)C(N)=S)n1	13	3	1	15	-1	.
CCN1C(=O)/C(=C\c2cccn2-c2ccc([N+](=O)[O-])cc2)N(CC)C1=S	22	-4	-3	28	11	0
COc1ccc(NC(=S)N2CCN(C)CC2)cc1	12	12	3	.	2	.
Cc1ccc(CC2SC(=Nc3ccccc3)N(c3ccccc3)C2=O)cc1 (configuration not stated)	10	7	9	44	-24	53*
COc1ccccc1C(CNc1nc(C(F)(F)F)nc2ccccc12)N(C)C (configuration not stated)	16	25	-1	20	-6	.
Cc1ccc(S(=O)(=O)N2CCC(C(=O)OCC(=O)NC(C)c3ccc(F)cc3)CC2)cc1C (configuration not stated)	5	.	.	.	.	.
SMILES	NALP3 yeast inh	T cruzi inh	Calb FLC	NALP1 yeast inh	PolyA inh	Lmaj promast
CC1CCCCC1NC(=O)CSc1nnnn1C (configuration not stated)	8	.	.	.	.	.
Cc1cc(C)cc(NS(=O)(=O)c2ccc(NC(=S)NC(=O)c3cccs3)cc2)c1	9	-2	-4	-7	-23	96*
CC(=O)Nc1ccc(NC(=O)C2CCCN(C(=O)c3ccc(Cl)cc3)C2)cc1 (configuration not stated)	8	-19	-2	2	16	4
COc1cccc(NC(=O)c2ocnc2C)c1	15	-16	?	-22	-3	-2
O=C(CSCc1ccc(F)cc1)NCc1ccc(F)cc1	6	-5	-10	28*	-4	-9
COc1ccc(C(CNC(=O)c2ccc(S(=O)(=O)N3CC(C)CC(C)C3)cc2)N(C)C)cc1 (configuration not stated)	13	.	.	.	.	.
O=C(C1CCN(Cc2ccc(OCc3ccccc3)cc2)CC1)N1CCCC1	32	-4	-6	1	-3	-6
CSc1ccccc1NC(=O)Nc1ccc(F)c(Cl)c1	16	.	0	-1	-29	2
CCn1nc(C)c(CNC(=O)CC2C(=O)NCCN2CC(C)(C)C)c1C (configuration not stated)	-11	-4	-4	12	-3	-3
COc1ccc(NC(C)C(=O)Nc2ccc(C(C)(C)C)cc2)cc1Cl (configuration not stated)	13	22	2	13	9	50*
Cc1ccc(NS(=O)(=O)c2cc(OCC(N)=O)c(C)cc2Cl)cc1C	7	-32	9	0	11	6
Cc1cccc(OCC(=O)Nc2ccc3c(c2)OCO3)c1C	32	-2	-17	7	-27	73*
COc1cnc(-c2ccccn2)nc1Oc1ccc(Cl)c2ccccc12	34	38	-1	5	-58	100*
O=C(CCC1CCCCC1)N1CCN(Cc2ccc3c(c2)OCO3)CC1	41	48	-25	53	-1	96*
Cc1cc(N2CCN(c3ccccc3)CC2)nc(-n2nc(C)cc2C)n1	17	26	-24	-5	1	72*
Cc1c(CCOC(=O)CC23CC4CC(CC(C4)C2)C3)sc[n+]1Cc1ccccc1	14	40	100*	22	-11	100*
CCCCCCCCCC[n+]1cccc2c3ccccc3ccc21	.	70*	101*	26*	-85	100*
Cc1cc(N2CCN(C)CC2)ccc1NC(=O)c1cccc(S(=O)(=O)N2CCc3ccccc3C2)c1	8	75*	-11	24	-3	98*
O=C(CN1CC[n+]2c(-c3cccs3)csc21)c1ccc(Br)cc1	6	60*	7	16	-15	20
Cc1[nH]c(SCC(=O)c2c(N)n(C)c(=O)n(C)c2=O)nc1Cc1ccccc1	8	.	.	.	.	.
